Source: ChEMBL document CHEMBL4359917, “Design, synthesis, and biological evaluation of novel benzodiazepine derivatives as anticancer agents through inhibition of tubulin polymerization in vitro and in vivo” (Eur J Med Chem, 2019)
Activity calls are given as the source filed them. The rule behind the calls is not given here.

How the values were obtained:
[1] = tested on: A549; assay: Induction of apoptosis in human A549 cells assessed as late apoptotic cells at 5 nM after 24 hrs by annexin V-FITC/propidium iodide staining based flow cytometry (reference value: 0.02 %); type: functional
Summary of the method: (§1)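 A549 cells treated at 1, 5 or 10 nM for 24 or 48 h, then analysed by flow cytometry. Quadrants: upper left necrotic, upper right late apoptotic, bottom left live, bottom right early apoptotic. Three experiments; representative results shown.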

[2] = tested on: A549; assay: Cell cycle arrest in human A549 cells assessed as increase in cell accumulation at G2/M phase measured after 24 to 48 hrs by RNase/propidium iodide staining based flow cytometry analysis; type: functional
[3] = tested on: A549; assay: Induction of apoptosis in human A549 cells assessed as live cells at 1 nM after 48 hrs by annexin V-FITC/propidium iodide staining based flow cytometry (reference value: 99.75 %); type: functional; summary of the method: as §1
[4] = tested on: A549; assay: Disruption of microtubule organization in human A549 cells assessed as appearance of dotted disorder formations at 10 nM measured after 24 hrs by immunofluorescence laser confocal microscopy analysis; type: functional, cell-based
Summary of the method: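 A549 cells plated in confocal dishes and exposed to DMSO or compound at 1, 5 or 10 nM for 24 h. Cells were fixed, immunostained for microtubules and imaged by laser confocal microscopy. Performed three times.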

[5] = tested on: HCT-116; assay: Antiproliferative activity against human HCT116 cells assessed as cell growth inhibition measured after 48 hrs by MTT assay; type: functional, cell-based; conditions: HCT-116, 48 h
Summary of the method: (§2)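 Cancer cell lines exposed to compounds for 48 h; viability read by MTT assay. IC50 reported as mean ± SD from at least three independent experiments.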

[6] = Metabolic stability in Sprague-Dawley rat liver microsomes assessed as parent compound remaining after 150 mins in presence of NADPH by HPLC-UV-MS analysis; type: ADME, Microsome; conditions: Sprague-Dawley, liver microsomes, read-out: Stability
Summary of the method: (§3)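 Compound incubated with rat liver microsomes in buffer containing an NADPH regenerating system. Percentage of parent remaining was determined at time points up to 180 min, and half-life was derived.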

[7] = Half-life in Sprague-Dawley rat liver microsomes in presence of NADPH by HPLC-UV-MS analysis; type: ADME, Microsome; summary of the method: as §3
[8] = Metabolic stability in Sprague-Dawley rat liver microsomes assessed as parent compound remaining after 120 mins in presence of NADPH by HPLC-UV-MS analysis; type: ADME, Microsome; conditions: read-out: Stability; summary of the method: as §3
[9] = tested on: A549; assay: Induction of apoptosis in human A549 cells assessed as live cells at 5 nM after 48 hrs by annexin V-FITC/propidium iodide staining based flow cytometry (reference value: 99.75 %); type: functional; summary of the method: as §1
[10] = tested on: A549; assay: Induction of apoptosis in human A549 cells assessed as live cells at 1 nM after 24 hrs by annexin V-FITC/propidium iodide staining based flow cytometry (reference value: 99.75 %); type: functional; summary of the method: as §1
[11] = tested on: A549; assay: Induction of apoptosis in human A549 cells assessed as necrotic cells at 1 nM after 48 hrs by annexin V-FITC/propidium iodide staining based flow cytometry (reference value: 0.03 %); type: functional; summary of the method: as §1
[12] = tested on: A549; assay: Induction of apoptosis in human A549 cells assessed as early apoptotic cells at 10 nM after 24 hrs by annexin V-FITC/propidium iodide staining based flow cytometry (reference value: 0.19 %); type: functional; summary of the method: as §1
[13] = tested on: A549; assay: Induction of apoptosis in human A549 cells assessed as early apoptotic cells at 1 nM after 48 hrs by annexin V-FITC/propidium iodide staining based flow cytometry (reference value: 0.19 %); type: functional; summary of the method: as §1
[14] = tested on: A549; assay: Induction of apoptosis in human A549 cells assessed as live cells at 5 nM after 24 hrs by annexin V-FITC/propidium iodide staining based flow cytometry (reference value: 99.75 %); type: functional; summary of the method: as §1
[15] = tested on: A549; assay: Induction of apoptosis in human A549 cells assessed as necrotic cells at 1 nM after 24 hrs by annexin V-FITC/propidium iodide staining based flow cytometry (reference value: 0.03 %); type: functional; summary of the method: as §1
[16] = tested on: A549; assay: Induction of apoptosis in human A549 cells assessed as late apoptotic cells at 1 nM after 48 hrs by annexin V-FITC/propidium iodide staining based flow cytometry (reference value: 0.02 %); type: functional; summary of the method: as §1
[17] = Metabolic stability in Sprague-Dawley rat liver microsomes assessed as parent compound remaining after 30 mins in presence of NADPH by HPLC-UV-MS analysis; type: ADME, Microsome; conditions: read-out: Stability; summary of the method: as §3
[18] = Metabolic stability in Sprague-Dawley rat liver microsomes assessed as parent compound remaining after 90 mins in presence of NADPH by HPLC-UV-MS analysis; type: ADME, Microsome; conditions: read-out: Stability; summary of the method: as §3
[19] = tested on: A549; assay: Induction of apoptosis in human A549 cells assessed as live cells at 10 nM after 24 hrs by annexin V-FITC/propidium iodide staining based flow cytometry (reference value: 99.75 %); type: functional; summary of the method: as §1
[20] = tested on: A549; assay: Induction of apoptosis in human A549 cells assessed as necrotic cells at 10 nM after 48 hrs by annexin V-FITC/propidium iodide staining based flow cytometry (reference value: 0.03 %); type: functional; summary of the method: as §1
[21] = tested on: A549; assay: Induction of apoptosis in human A549 cells assessed as necrotic cells at 10 nM after 24 hrs by annexin V-FITC/propidium iodide staining based flow cytometry (reference value: 0.03 %); type: functional; summary of the method: as §1
[22] = tested on: A549; assay: Cell cycle arrest in human A549 cells assessed as appearance of hypodiploid DNA content at sub G1 phase at 1 to 10 nM after 48 hrs by RNase/propidium iodide staining based flow cytometry analysis; type: functional
[23] = tested on: A549; assay: Induction of apoptosis in human A549 cells assessed as early apoptotic cells at 5 nM after 48 hrs by annexin V-FITC/propidium iodide staining based flow cytometry (reference value: 0.19 %); type: functional; summary of the method: as §1
[24] = tested on: HepG2; assay: Antiproliferative activity against human HepG2 cells assessed as cell growth inhibition measured after 48 hrs by MTT assay; type: functional, cell-based; conditions: HepG2, 48 h; summary of the method: as §2
[25] = tested on: A549; assay: Induction of apoptosis in human A549 cells assessed as early apoptotic cells at 1 nM after 24 hrs by annexin V-FITC/propidium iodide staining based flow cytometry (reference value: 0.19 %); type: functional; summary of the method: as §1
[26] = in vitro; conditions: Sprague-Dawley, rat, liver microsomes
[27] = tested on: A549; assay: Induction of apoptosis in human A549 cells assessed as late apoptotic cells at 1 nM after 24 hrs by annexin V-FITC/propidium iodide staining based flow cytometry (reference value: 0.02 %); type: functional; summary of the method: as §1
[28] = tested on: MDA-MB-231; assay: Antiproliferative activity against human MDA-MB-231 cells assessed as cell growth inhibition measured after 48 hrs by MTT assay; type: functional, cell-based; conditions: MDA-MB-231, 48 h; summary of the method: as §2
[29] = tested on: A549; assay: Induction of apoptosis in human A549 cells assessed as live cells at 10 nM after 48 hrs by annexin V-FITC/propidium iodide staining based flow cytometry (reference value: 99.75 %); type: functional; summary of the method: as §1
[30] = Metabolic stability in Sprague-Dawley rat liver microsomes assessed as parent compound remaining after 60 mins in presence of NADPH by HPLC-UV-MS analysis; type: ADME, Microsome; conditions: read-out: Stability; summary of the method: as §3
[31] = tested on: A549; assay: Antiproliferative activity against human A549 cells assessed as cell growth inhibition measured after 48 hrs by MTT assay; type: functional, cell-based; conditions: A549, 48 h; summary of the method: as §2
[32] = tested on: A549; assay: Induction of apoptosis in human A549 cells assessed as necrotic cells at 5 nM after 24 hrs by annexin V-FITC/propidium iodide staining based flow cytometry (reference value: 0.03 %); type: functional; summary of the method: as §1
[33] = tested on: A549; assay: Induction of apoptosis in human A549 cells assessed as late apoptotic cells at 5 nM after 48 hrs by annexin V-FITC/propidium iodide staining based flow cytometry (reference value: 0.02 %); type: functional; summary of the method: as §1

COc1ccc2c(c1O)NC(=O)CN=C2c1cc(OC)c(OC)c([Se]C)c1
Activity [1]: 0.32% | Activity [2]: Dose-dependent effect | Activity [3]: 82.83% | Activity [4]: Active | IC50 [5]: 8.9 nM | remaining at 2.5 h [6]: 57.4% | half-life [7]: 2.69 h | remaining at 2 h [8]: 66.1% | Activity [9]: 57.32% | Activity [10]: 94.08% | Activity [11]: 0.28% | Activity [12]: 23.06% | Activity [13]: 13.64% | Activity [14]: 86.5% | Activity [15]: 0.04% | Activity [16]: 3.25% | remaining at 0.5 h [17]: 95.6% | remaining at 1.5 h [18]: 75.9% | Activity [19]: 76.72% | Activity [20]: 3.61% | Activity [21]: 0.09% | Activity [22]: Active | Activity [23]: 28.68% | IC50 [24]: 12.6 nM | Activity [25]: 5.71% | remaining at 3 h [26]: 50.4% | Activity [27]: 0.17% | IC50 [28]: 15.5 nM | Activity [29]: 11.84% | remaining at 1 h [30]: 86.3% | IC50 [31]: 5.82 nM | Activity [32]: 0.03% | Activity [33]: 11.71%
